Measured values reported in ChEMBL document CHEMBL1136887, “Synthesis and evaluation of pharmacological profile of 1-aryl-6,7-dimethoxy-3,4-dihydroisoquinoline-2(1H)-sulfonamides” (Bioorg Med Chem, 2009).
Blank lines part the entries; values can stand above or below the compound they belong to.

Legend:
Mus musculus [1] = assay: Anticonvulsant activity in ip dosed DBA/2 mouse assessed as inhibition of auditory stimulation-induced clonic seizures administered 30 mins before auditory stimulation; type: functional; settings: DBA/2, ip
Summary of the method: (§1)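 DBA/2 mice (8-12 g, 22-25 days old, either sex), groups of 10, given vehicle or drug ip and exposed to auditory stimulation 30 min later. Latency to and incidence of each seizure phase scored. ED50 per seizure phase derived from dose–response curves by Litchfield–Wilcoxon, with 95% confidence limits; at least 32 animals per ED50. Fisher's exact test used for incidence.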

Mus musculus [2] = assay: Anticonvulsant activity in ip dosed DBA/2 mouse assessed as inhibition of auditory stimulation-induced tonic seizures administered 30 mins before auditory stimulation; type: functional; settings: DBA/2, ip; summary of the method: as §1
Carbonic anhydrase 9 = Carbonic anhydrase 9 (Homo sapiens, UniProt Q16790); assay: Inhibition of human recombinant carbonic anhydrase 9 catalytic domain by stopped flow CO2 hydration method

Compound: COc1cc2c(cc1OC)C(c1ccccc1)NCC2 (stereo not drawn)
ED50 (Mus musculus [1]): 44.8 µmol/kg
ED50 (Mus musculus [2]): 19.3 µmol/kg

Ki (Carbonic anhydrase 9): 8.13 µM
Compound: COc1cc2c(cc1OC)C(c1cccc(N)c1)N(S(N)(=O)=O)CC2 (stereo not drawn)
ED50 (Mus musculus [1]): > 100 µmol/kg
ED50 (Mus musculus [2]): 65.8 µmol/kg

Ki (Carbonic anhydrase 9): 6.45 µM
Compound: COc1cc2c(cc1OC)C(c1cccc([N+](=O)[O-])c1)N(S(N)(=O)=O)CC2 (stereo not drawn)
ED50 (Mus musculus [1]): > 100 µmol/kg
ED50 (Mus musculus [2]): > 100 µmol/kg

Ki (Carbonic anhydrase 9): 4.98 µM
Compound: COc1cc2c(cc1OC)C(c1ccc(C#N)cc1)N(S(N)(=O)=O)CC2 (stereo not drawn)
ED50 (Mus musculus [1]): > 100 µmol/kg
ED50 (Mus musculus [2]): > 100 µmol/kg

Compound: COc1cc2c(cc1OC)C(c1cccc([N+](=O)[O-])c1)NCC2 (stereo not drawn)
ED50 (Mus musculus [1]): 19.3 µmol/kg
ED50 (Mus musculus [2]): 7.2 µmol/kg

Compound: COc1cc2c(cc1OC)C(c1cccc(N)c1)NCC2 (stereo not drawn)
ED50 (Mus musculus [1]): 40.4 µmol/kg
ED50 (Mus musculus [2]): 18.2 µmol/kg

Ki (Carbonic anhydrase 9): 0.48 µM
Compound: COc1cc2c(cc1OC)C(c1ccc([N+](=O)[O-])cc1)N(S(N)(=O)=O)CC2 (stereo not drawn)
ED50 (Mus musculus [1]): > 100 µmol/kg
ED50 (Mus musculus [2]): > 100 µmol/kg

Ki (Carbonic anhydrase 9): 8.2 µM
Compound: COc1cc2c(cc1OC)C(c1ccc(Br)cc1)N(S(N)(=O)=O)CC2 (stereo not drawn)
ED50 (Mus musculus [1]): > 100 µmol/kg
ED50 (Mus musculus [2]): 67.3 µmol/kg

Compound: COc1cc2c(cc1OC)C(c1ccc([N+](=O)[O-])cc1)NCC2 (stereo not drawn)
ED50 (Mus musculus [1]): 101 µmol/kg
ED50 (Mus musculus [2]): 56.1 µmol/kg

Ki (Carbonic anhydrase 9): 7.54 µM
Compound: COc1cc2c(cc1OC)C(c1ccc(Cl)cc1)N(S(N)(=O)=O)CC2 (stereo not drawn)
ED50 (Mus musculus [1]): 23.5 µmol/kg
ED50 (Mus musculus [2]): 7.25 µmol/kg

Compound: COc1cc2c(cc1OC)C(c1ccc(F)cc1)NCC2 (stereo not drawn)
ED50 (Mus musculus [1]): 57.8 µmol/kg
ED50 (Mus musculus [2]): 26.4 µmol/kg

Compound: COc1cc2c(cc1OC)C(c1ccc(Cl)cc1)N(C(C)=O)CC2 (stereo not drawn)
ED50 (Mus musculus [1]): 4.18 µmol/kg
ED50 (Mus musculus [2]): 2.39 µmol/kg

Compound: CC1(C)O[C@@H]2[C@@H](CO[C@@]3(COS(N)(=O)=O)OC(C)(C)O[C@@H]23)O1 [TOPIRAMATE]
ED50 (Mus musculus [1]): 35.7 µmol/kg
ED50 (Mus musculus [2]): 18 µmol/kg

Compound: COc1cc2c(cc1OC)C(c1ccc(Br)cc1)NCC2 (stereo not drawn)
ED50 (Mus musculus [1]): 30.6 µmol/kg
ED50 (Mus musculus [2]): 12.5 µmol/kg

Compound: COc1cc2c(cc1OC)C(c1ccc(F)cc1)N(S(N)(=O)=O)CC2 (stereo not drawn)
ED50 (Mus musculus [1]): > 100 µmol/kg
ED50 (Mus musculus [2]): 41.8 µmol/kg

Compound: COc1cc2c(cc1OC)C(c1ccc(Cl)cc1)NCC2 (stereo not drawn)
ED50 (Mus musculus [1]): 20.1 µmol/kg
ED50 (Mus musculus [2]): 19.3 µmol/kg

Ki (Carbonic anhydrase 9): 6.75 µM
Compound: COc1cc2c(cc1OC)C(c1ccc(C)cc1)N(S(N)(=O)=O)CC2 (stereo not drawn)
ED50 (Mus musculus [1]): 97.1 µmol/kg
ED50 (Mus musculus [2]): 51.7 µmol/kg

Compound: COc1cc2c(cc1OC)C(c1ccc(N)cc1)N(S(N)(=O)=O)CC2 (stereo not drawn)
ED50 (Mus musculus [1]): 17.7 µmol/kg
ED50 (Mus musculus [2]): 3.6 µmol/kg

Compound: COc1cc2c(cc1OC)C(c1ccc(Br)cc1)N(C(=O)CN1CCCCC1)CC2 (stereo not drawn)
ED50 (Mus musculus [1]): 12.7 µmol/kg
ED50 (Mus musculus [2]): 8.17 µmol/kg

Compound: COc1cc2c(cc1OC)C(c1ccc(C)cc1)NCC2 (stereo not drawn)
ED50 (Mus musculus [1]): 48.6 µmol/kg
ED50 (Mus musculus [2]): 36.5 µmol/kg

Compound: COc1cc2c(cc1OC)C(c1ccccc1)N(S(N)(=O)=O)CC2 (stereo not drawn)
ED50 (Mus musculus [1]): > 100 µmol/kg
ED50 (Mus musculus [2]): 7.82 µmol/kg

Compound: COc1cc2c(cc1OC)C(c1ccc(C#N)cc1)NCC2 (stereo not drawn)
ED50 (Mus musculus [1]): > 100 µmol/kg
ED50 (Mus musculus [2]): 48.6 µmol/kg

Compound: COc1cc2c(cc1OC)C(c1ccc(N)cc1)NCC2 (stereo not drawn)
ED50 (Mus musculus [1]): 46.6 µmol/kg
ED50 (Mus musculus [2]): 28.6 µmol/kg
